This is an account of results in ChEMBL document CHEMBL1124551, “Nucleic acid related compounds. 57. Synthesis, x-ray crystal structure, lipophilic partition properties, and antiretroviral activities of anomeric 3'-azido-2',3'-dideoxy-2,6-diaminopurine ribosides” (J Med Chem, 1989).

Each structure is given as a SMILES string. Where only a bound is given, the exact number is not on record here.

Experiment [1] can be described thus: Ratio of CD50 and ED50 values against inhibition of HIV in MT-4 cells. The format is functional, MT4.
Experiment [2] is described as follows: Toxic dose required to cause an alteration of normal C3H cell morphology. The class given is functional, Mus musculus. An outline of the steps: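 C3H cell cultures were exposed to graded compound concentrations and examined by microscope. TD is the dose that alters normal cell morphology.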
The test system of experiment [3] is MT4. As to the kind of experiment: Cytotoxic dose required to reduce MT-4 cell viability by 50%.
Experiment [4] concerns MT4. Nature of the experiment: Effective dose required to inhibit HIV-induced cytopathogenicity in human MT-4 cells. The format is functional. The note with it: read-out: ED50 (the source's name). An outline of the steps: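 After 5 days at 37 °C, viable cells counted by trypan blue exclusion in a hemacytometer. ED₅₀ is the dose giving 50% protection against HIV-induced cytopathogenicity.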

Experiment [5] can be described thus: Effective dose required to inhibit MSV-induced transformation in murine C3H cells. The class given is functional. The note with it: Mus musculus, read-out: ED50 (the source's name). An outline of the steps: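 Confluent mouse embryo C3H monolayers were infected with 80 focus-forming units of MSV for 90 min. Medium was then replaced with fresh medium holding graded compound concentrations. After 6 days at 37 °C, transformation was scored microscopically. ED₅₀ is the dose that inhibits transformation by 50%.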

As for `Nc1nc(N)c2ncn([C@H]3CC[C@@H](CO)O3)c2n1`, in experiment [1], the Ratio was 115. In experiment [2], this compound came in with a TD greater than 200 µM. Also, the CD50 with MT4 [3] came to 404 µM. For the same compound, the EC50 with MT4 [4] came to 3.5 µM; in experiment [5] it was 19 µM.

On to `[N-]=[N+]=N[C@@H]1C[C@H](N2C=NC3C(=O)N=C(N)N=C32)O[C@@H]1CO` (stereo not given in full), for which, in experiment [1], the Ratio was 59. In experiment [2], this compound came in with a TD greater than 400 µM. In addition, the CD50 in the experiment on MT4 [3] was 165 µM. Also, the EC50 with MT4 [4] came out at 2.8 µM; in experiment [5], 6.2 µM.
